The record followed here is PMC10570129 (iScience, 2023).

pKd: −log10 of the molar value. Where two headings read alike, the source gives them in different places.

Assay [1] has as its target PahS. The experiment in a line: SPR, PAHs injected over PahS sensor chip. Type of assay: binding, Cycloclasticus sp. P1. The following applies: read-out: KD of PahS for PAH, 20°C. In outline: (§1)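 Biacore T200 SPR. The PahS protein, at 30 μg/mL in 10 mM sodium acetate (pH 5.5), was covalently immobilised on an L1 chip by primary amine coupling. Each PAH was diluted to 50 μM in PBS running buffer containing 5% DMSO. It was injected for 120 s at 30 μL/min. PAH-free running buffer served as the negative control.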
In general terms: Surface plasmon resonance follows binding to a sensor surface in real time, without labels.

Assay [2] has as its target PahP. Kind of assay: SPR, PAHs injected over PahP sensor chip. The class given is binding, Cycloclasticus sp. P1. The following applies: read-out: KD of PahP for PAH.
In assay [3] the target is mutated PahS (Leu370‒Ala370, Leu444‒Ala444, Ala452‒Gly452). Kind of assay: SPR, PAHs on site-mutated PahS. The class given is binding, Cycloclasticus sp. P1. The following applies: range over three mutated proteins and five PAHs. The method in brief: as §1
For assay [4], the target named is mutated PahP (Tyr42‒Gly42, Leu135‒Ala135, Tyr-215‒Ala215, Leu-254‒Ala254). Kind of assay: SPR, PAHs on site-mutated PahP. The conditions noted are these: range over mutated PahP and five PAHs. Type of assay: binding, Cycloclasticus sp. P1. In outline:
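Biacore T200 SPR. PahP protein was diluted in 10 mM sodium acetate (pH 5.5) and amine-coupled to a CM5 chip. PAHs were diluted to 50 μM in PBS running buffer with 5% DMSO. They were injected over the PahP surface for 120 s at 30 μL/min. Running buffer without PAH was the negative control.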

The subject of assay [5] is PahP binding to PahS. The experiment in a line: SPR, PahP bound to PAH in advance, injected over PahS sensor chip. The conditions noted are these: PahP binds PAH first. Also noted: species or system Cycloclasticus sp. P1.
Assay [6] concerns the target PahP and PahR of the PahK-PahP and PahK-PahR reporter cells. Kind of assay: FRET or BRET. For orientation: BRET reads energy transfer from a luciferase to a nearby fluorophore.
Assay [7] concerns the target PahP-YFP (Cycloclasticus sp. P1). The experiment in a line: FRET or BRET.
Assay [8] concerns the target PahP (Cycloclasticus sp. P1). Kind of assay: SPR.
Assay [9] concerns the target PahR (Cycloclasticus sp. P1). Kind of assay: SPR.
The target of assay [10] is PahP (Cycloclasticus sp. P1). Kind of assay: SPR. This is another data set of the same source.
The target in assay [11] is PahP (Cycloclasticus sp. P1). Kind of assay: SPR. The source holds these as a separate data set.
The target in assay [12] is PahK (Cycloclasticus sp. P1). Kind of assay: SPR.

As usually defined, the pKd is −log10 of the Kd, conventionally taken in molar units. `c1ccc2cc3ccccc3cc2c1` [anthracene]: the values for the pKd in [1] and in assay [2] were 7.66 and 7.39, respectively. In assay [3], the “KD of the mutated PahS proteins with PAHs” value is given as 10^−3 to 10^−4 M. The “KD of site-mutated PahP with PAHs” value in [4] is listed as 10^−3 to 10^−4 M.

In the case of `c1ccc2c(c1)Cc1ccccc1-2` [fluorene], the pKd in assay [1] is 6.75; in [2], 7.76. For the same compound, the “KD of the mutated PahS proteins with PAHs” value in assay [3] is recorded as 10^−3 to 10^−4 M. Further, the “KD of site-mutated PahP with PAHs” value in assay [4] was 10^−3 to 10^−4 M.

In the case of `c1ccc2ccccc2c1` [naphthalene], the pKd in [1] was 7.84; in assay [2] it was 8.28. In addition, in assay [3], the “KD of the mutated PahS proteins with PAHs” value is 10^−3 to 10^−4 M. The “KD of site-mutated PahP with PAHs” value in assay [4] is 10^−3 to 10^−4 M.

Take `c1ccc2c(c1)ccc1ccccc12` [phenanthrene]: the pKd is 7.67 in assay [1] and 7.71 in [2]. Further, in [3], the “KD of the mutated PahS proteins with PAHs” value was 10^−3 to 10^−4 M. Also, the “KD of site-mutated PahP with PAHs” value in assay [4] was 10^−3 to 10^−4 M. Moreover, the “binding affinity of PahP with PahS compared to that without PAH” value in assay [5] was “lowered”.

Turning to `c1cc2ccc3cccc4ccc(c1)c2c34` [pyrene], the results for the pKd in [1] and in [2] were 7.68 and 7.84, respectively. Also, the “KD of the mutated PahS proteins with PAHs” value in assay [3] is given as 10^−3 to 10^−4 M. Besides, the “KD of site-mutated PahP with PAHs” value in assay [4] was 10^−3 to 10^−4 M. Also, the “binding affinity of PahP with PahS compared to that without PAH” value in [5] is reported as “lowered”.

CFP-PahK (natural protein) showed an FRET efficiency in [6] of 16.7 to 21.4%.

In the case of CFP-PahS (natural protein), the FRET efficiency in [7] came out at 19.7%.

Consider PahK (natural protein), for which the pKd was 8.01 in [8] and 7.72 in assay [9].

For PahS (natural protein), the negative logarithm of the Kd (pKd) was 8.67 in assay [10]; 8.53 in assay [11]; 3.76 in assay [12]; 7.04 in assay [8]; 3.92 in assay [9].
